Measurements taken from ChEMBL document CHEMBL1158515, “Novel selective thiazoleacetic acids as CRTH2 antagonists developed from in silico derived hits. Part 1” (Bioorg Med Chem Lett, 2010).

How the values were obtained:
[1] = molecular target: T1, Prostaglandin D2 receptor 2 (Homo sapiens, UniProt Q9Y5Y4); test: Antagonist activity at human CRTH2 receptor expressed in HEK285-7 cells assessed as inhibition of beta arrestin translocation by bioluminescence resonance energy transfer assay; type: functional, cell-based
T1 sequence (Q9Y5Y4 whole entry): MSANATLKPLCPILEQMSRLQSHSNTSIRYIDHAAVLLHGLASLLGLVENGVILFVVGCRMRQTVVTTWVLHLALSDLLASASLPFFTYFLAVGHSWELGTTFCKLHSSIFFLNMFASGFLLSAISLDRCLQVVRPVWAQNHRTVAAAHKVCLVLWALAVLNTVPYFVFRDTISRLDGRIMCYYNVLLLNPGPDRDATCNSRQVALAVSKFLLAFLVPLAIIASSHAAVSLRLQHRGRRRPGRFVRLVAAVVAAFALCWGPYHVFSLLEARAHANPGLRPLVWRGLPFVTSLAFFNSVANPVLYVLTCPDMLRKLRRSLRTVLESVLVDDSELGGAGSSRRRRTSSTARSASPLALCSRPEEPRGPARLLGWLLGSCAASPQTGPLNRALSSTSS
Procedure, shortened: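 BRET2 readout in HEK385-7 cells transfected with CRTH2 (GFP2-β-arrestin2 acceptor, receptor-Rluc donor). Cells preincubated with antagonist 5 min with shaking, then PGD₂ added at a level eliciting about 75–80% of maximal agonist response, 5 min more. DeepBlueC coelenterazine injected; emission read 5 s later at 400 and 515 nm; signal = 515/400 ratio. IC50 derived.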

[2] = molecular target: T1, Prostaglandin D2 receptor 2; test: Displacement of[3H]PGD2 from human CRTH2 receptor expressed in african green monkey COS7 cells; type: cell-based, COS-7
Procedure, shortened: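 Equilibrium competition binding against [³H]PGD₂ on stably transfected COS7 cells expressing human CRTH2. Nonspecific binding defined with […] unlabelled PGD₂. IC50 reported.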

[3] = molecular target: T2, Prostaglandin D2 receptor 2 (Homo sapiens) (UniProt Q9Y5Y4); test: Antagonist activity at human CRTH2 receptor expressed in HEK285-7 cells assessed as inhibition of beta arrestin translocation by bioluminescence resonance energy transfer assay relative to control; type: functional, cell-based
T2 sequence (whole entry): T1 sequence (Q9Y5Y4 whole entry)
Procedure, shortened: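 Same BRET2 β-arrestin2 translocation format in CRTH2-transfected HEK385-7 cells: 5 min antagonist preincubation, then PGD₂ at about 75–80% of maximal agonist efficacy for 5 min, DeepBlueC coelenterazine, 515/400 nm ratio. Value is antagonist efficacy expressed as percent.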

IC50 [1] | IC50 [2] | Efficacy [3] | SMILES
4100 nM | 180 nM | > 70% | O=C(O)Cc1sc(Cc2ccccc2)nc1-c1ccc(Cl)cc1
1100 nM | 700 nM | > 70% | O=C(O)Cc1sc(Nc2ccc(C(F)(F)F)cc2)nc1-c1ccc(Cl)cc1
1300 nM | 100 nM | > 70% | O=C(O)Cc1sc(Nc2ccccc2)nc1-c1ccc(Cl)cc1
730 nM | 450 nM | > 70% | COc1ccccc1Nc1nc(-c2ccc(Cl)cc2)c(CC(=O)O)s1
 | 1400 nM | > 70% | CCc1ccc(-c2nc(-c3ccccc3OC)sc2CC(=O)O)cc1
960 nM | 550 nM | > 70% | O=C(O)Cc1sc(-c2ccccc2)nc1-c1ccc(Cl)cc1 [FENTIAZAC]
3700 nM | 1500 nM | > 70% | O=C(O)Cc1sc(-c2ccc(F)cc2)nc1-c1ccccc1
480 nM | 49 nM | > 70% | COc1ccccc1Nc1nc(-c2ccc(Oc3ccccc3)cc2)c(CC(=O)O)s1
3800 nM | 330 nM | > 70% | COc1ccc(Cc2nc(-c3ccccc3)c(CC(=O)O)s2)cc1OC
66 nM | 3.7 nM | > 70% | O=C(O)Cc1sc(Cc2ccc(Cl)cc2)nc1-c1ccc(Oc2ccccc2)cc1
1900 nM | 310 nM | > 70% | COc1ccccc1Nc1nc(-c2ccc(-c3ccccc3)cc2)c(CC(=O)O)s1
1500 nM | 24 nM | > 70% | O=C(O)Cc1sc(Cc2ccccc2-c2ccc3c(c2)OCO3)nc1-c1ccc(F)cc1
370 nM | 24 nM | > 70% | O=C(O)Cc1sc(Cc2ccccc2-c2ccccc2)nc1-c1ccc(F)cc1
 | 210 nM | > 70% | COc1ccc(-c2nc(-c3ccc(Cl)cc3)sc2CC(=O)O)cc1
850 nM | 360 nM | > 70% | COc1ccc(-c2nc(Cc3ccc(Cl)cc3)sc2CC(=O)O)cc1
> 100000 nM | 210 nM | > 70% | O=C(O)Cc1sc(Nc2ccccc2F)nc1-c1ccc(Oc2ccccc2)cc1
510 nM | 41 nM | > 70% | O=C(O)Cc1sc(Cc2ccccc2-c2ccccc2)nc1-c1ccc(Cl)cc1
1800 nM | 250 nM | > 70% | Cc1ccc(Cc2nc(-c3ccccc3)c(CC(=O)O)s2)cc1
1500 nM | 350 nM | > 70% | O=C(O)Cc1sc(Nc2ccccc2)nc1-c1ccccc1
390 nM | 40 nM | > 70% | COc1cccc(-c2ccccc2Cc2nc(-c3ccc(F)cc3)c(CC(=O)O)s2)c1

IC50 [1] | IC50 [2] | Efficacy [3] | SMILES
350 nM | 1300 nM | 50% | CCc1ccc(-c2nc(-c3ccccc3)sc2CC(=O)O)cc1
350 nM | 84 nM | > 70% | O=C(O)Cc1sc(Nc2ccccc2)nc1-c1ccc(Oc2ccccc2)cc1
190 nM | 170 nM | 30% | N#Cc1ccc(-c2ccccc2Cc2nc(-c3ccc(F)cc3)c(CC(=O)O)s2)cc1
560 nM | 750 nM | > 70% | Cc1ccc(Nc2nc(-c3ccc(Cl)cc3)c(CC(=O)O)s2)cc1
660 nM | 160 nM | > 70% | O=C(O)Cc1sc(-c2ccc(Oc3ccccc3)cc2)nc1-c1ccccc1
220 nM | 50 nM | > 70% | O=C(O)Cc1sc(Cc2ccc(Cl)cc2)nc1-c1ccc(Cl)cc1
 | 4100 nM | > 70% | COc1ccc(-c2nc(-c3ccc(OC)cc3)c(CC(=O)O)s2)cc1
270 nM | 72 nM | > 70% | COc1ccc(-c2ccccc2Cc2nc(-c3ccc(F)cc3)c(CC(=O)O)s2)cc1
> 100000 nM | 700 nM | > 70% | O=C(O)Cc1sc(Cc2ccccc2Br)nc1-c1ccc(F)cc1
> 100000 nM | 340 nM | > 70% | N#Cc1cccc(-c2ccccc2Cc2nc(-c3ccc(F)cc3)c(CC(=O)O)s2)c1
 | 390 nM | > 70% | COc1ccc(-c2nc(-c3ccc(Br)cc3)c(CC(=O)O)s2)cc1
> 100000 nM | 170 nM | > 70% | COc1ccccc1-c1ccccc1Cc1nc(-c2ccc(F)cc2)c(CC(=O)O)s1
370 nM | 220 nM | > 70% | O=C(O)Cc1sc(Nc2ccc3ccccc3c2)nc1-c1ccc(Br)cc1
1300 nM | 650 nM | > 70% | O=C(O)Cc1sc(Nc2ccccc2)nc1-c1ccc(F)cc1
570 nM | 41 nM | > 70% | O=C(O)Cc1sc(Cc2ccc3ccccc3c2)nc1-c1ccc(Cl)cc1
> 100000 nM | 160 nM | > 70% | O=C(O)Cc1sc(Cc2ccccc2Oc2ccccc2)nc1-c1ccc(Cl)cc1
3500 nM | 860 nM | > 70% | O=C(O)Cc1sc(-c2ccccc2)nc1-c1ccc(F)cc1
3800 nM | 940 nM | 20% | O=C(O)Cc1sc(Nc2ccc(Cl)cc2)nc1-c1ccc(-c2ccccc2)cc1
1500 nM | 940 nM | > 70% | COc1ccc(Nc2nc(-c3ccccc3)c(CC(=O)O)s2)cc1
540 nM | 89 nM | > 70% | O=C(O)Cc1sc(Nc2ccc(F)cc2)nc1-c1ccc(Oc2ccccc2)cc1

IC50 [1] | IC50 [2] | Efficacy [3] | SMILES
1200 nM | 660 nM | > 70% | O=C(O)Cc1sc(Nc2ccccc2)nc1-c1ccc(-c2ccccc2)cc1
5000 nM | 7000 nM | > 70% | COc1ccc(-c2nc(-c3ccccc3)sc2CC(=O)O)cc1
1300 nM | 93 nM | > 70% | O=C(O)Cc1sc(-c2ccc(Oc3ccccc3)cc2)nc1-c1ccc(Cl)cc1
260 nM | 94 nM | 20% | O=C(O)Cc1sc(Nc2ccc3ccccc3c2)nc1-c1ccc(Oc2ccccc2)cc1
16000 nM | 1200 nM | > 70% | CC(C)c1ccc(Nc2nc(-c3ccc(Cl)cc3)c(CC(=O)O)s2)cc1
 | 350 nM | > 70% | COc1ccccc1-c1nc(-c2ccc(Br)cc2)c(CC(=O)O)s1
1600 nM | 990 nM | > 70% | O=C(O)Cc1sc(-c2ccc(Cl)cc2)nc1-c1ccccc1
 | 460 nM | > 70% | CN(C)c1ccc(-c2nc(-c3ccc(Br)cc3)c(CC(=O)O)s2)cc1
580 nM | 88 nM | > 70% | O=C(O)Cc1sc(Cc2ccc(Cl)cc2)nc1-c1ccccc1
1700 nM | 820 nM | > 70% | COc1ccc(-c2nc(-c3ccccc3)c(CC(=O)O)s2)cc1
2400 nM | 1900 nM | > 70% | COc1ccc(-c2nc(Nc3ccccc3)sc2CC(=O)O)cc1
180 nM | 140 nM | 30% | O=C(O)Cc1sc(Cc2ccccc2)nc1-c1ccc(F)cc1
630 nM | 38 nM | > 70% | O=C(O)Cc1sc(-c2ccccc2)nc1-c1ccc(-c2ccccc2)cc1
2500 nM | 870 nM | > 70% | O=C(O)Cc1sc(-c2ccccc2)nc1-c1ccccc1
2100 nM | 1500 nM | > 70% | COc1ccccc1Nc1nc(-c2ccc(F)cc2)c(CC(=O)O)s1
> 100000 nM | 160 nM | > 70% | O=C(O)Cc1sc(Cc2ccccc2-c2cccc(OC(F)(F)F)c2)nc1-c1ccc(F)cc1
1600 nM | 470 nM | > 70% | COc1ccc(-c2nc(-c3ccc(Oc4ccccc4)cc3)sc2CC(=O)O)cc1
 | 990 nM | > 70% | Cc1ccc(-c2nc(-c3ccc(Cl)cc3)sc2CC(=O)O)c(C)c1
> 100000 nM | 130 nM | > 70% | O=C(O)Cc1sc(Nc2ccccc2Cl)nc1-c1ccc(Oc2ccccc2)cc1
1900 nM | 960 nM | > 70% | O=C(O)Cc1sc(Nc2ccc(Cl)cc2)nc1-c1ccc(F)cc1
